Test results as given in ChEMBL document CHEMBL1127300, “Identification, synthesis, and characterization of a unique class of N-methyl-D-aspartate antagonists. The 6,11-ethanobenzo[b]quinolizinium cation” (J Med Chem, 1994).
Structures can show the parent of a compound that is named as a salt.

Columns and labels:
Glutamate NMDA receptor [1] = test: Binding affinity was determined towards NMDA receptor using [3H]thienylcyclidine as radioligand; format: protein-complex assay
Outline: (§1)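 Rat (male Sprague–Dawley) whole-brain membranes, washed three times in 50 mM Tris-HCl pH 7.7 and resuspended in 5 mM Tris-HCl at 0.5 mg protein/tube. About 1 nM [3H]TCP final with varied test concentrations. 25 min at room temperature. Nonspecific binding defined with 100 μM PCP. Filtration on PEI-soaked glass-fibre filters and scintillation counting.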

Mus musculus [2] = species: Mus musculus; test: In vitro neuroprotective efficacy determined to protect cultured mouse cortical neurons from an excitotoxic exposure to NMDA; format: functional
Mus musculus [3] = species: Mus musculus; test: In vitro for neuroprotective efficacy to protect cultured cortical neurons from an excitotoxic exposure to NMDA receptor.; format: functional
Mus musculus [4] = species: Mus musculus; test: Electrophysiological responses in open channel block to NMDA were recorded in 13-day old mouse cortical neuronal cultures.; format: functional
[5] = Ratio between closed channel blockade to open channel blockade; format: functional
Outline: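 Whole-cell voltage clamp at −60 mV, room temperature (ca. 23 °C), in day-13 mouse cortical neurons; 100 μM NMDA. Open-channel block: NMDA with compound for 300 s; current at 300 s normalized to peak, % inhibition vs controls. Closed-channel block: 30 min with compound plus 10 μM 7-chlorokynurenate without NMDA, 1–2 min wash, then NMDA response vs two baseline responses. IC50 from Hill-type fit.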

[6] = target: Histamine H1 receptor (Mus musculus) (UniProt P70174); test: Percent inhibition of radioligand [3H]pyrilamine binding to H1 receptor at 10 uM concentration
Sequence of Histamine H1 receptor (Mus musculus) (P70174 whole entry): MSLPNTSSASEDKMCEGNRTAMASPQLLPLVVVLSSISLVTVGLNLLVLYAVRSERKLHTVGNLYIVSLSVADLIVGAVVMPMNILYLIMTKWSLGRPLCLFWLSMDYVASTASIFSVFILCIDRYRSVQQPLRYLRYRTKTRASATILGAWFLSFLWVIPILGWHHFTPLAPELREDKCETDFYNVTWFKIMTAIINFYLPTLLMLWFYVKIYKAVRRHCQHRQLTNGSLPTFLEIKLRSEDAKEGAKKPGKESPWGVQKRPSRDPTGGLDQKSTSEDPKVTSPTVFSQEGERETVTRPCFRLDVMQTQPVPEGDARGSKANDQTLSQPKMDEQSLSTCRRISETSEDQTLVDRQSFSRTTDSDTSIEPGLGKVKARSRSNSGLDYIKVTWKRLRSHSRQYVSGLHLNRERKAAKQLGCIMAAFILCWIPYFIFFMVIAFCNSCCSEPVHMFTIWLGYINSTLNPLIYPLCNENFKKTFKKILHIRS

[7] = target: Alpha-2 adrenergic receptor (Mus musculus) (UniProt P30545+Q01338+Q01337); test: Percent inhibition of radioligand [3H]rauwolscine binding to alpha-2 receptor at 10 uM concentration; format: protein assay
[8] = target: D(1A) dopamine receptor (Mus musculus) (UniProt Q61616); test: Percent inhibition of radioligand [3H]SCH-23390 binding to dopamine receptor D1 at 10 uM concentration
Sequence of D(1A) dopamine receptor (Mus musculus) (Q61616 whole entry): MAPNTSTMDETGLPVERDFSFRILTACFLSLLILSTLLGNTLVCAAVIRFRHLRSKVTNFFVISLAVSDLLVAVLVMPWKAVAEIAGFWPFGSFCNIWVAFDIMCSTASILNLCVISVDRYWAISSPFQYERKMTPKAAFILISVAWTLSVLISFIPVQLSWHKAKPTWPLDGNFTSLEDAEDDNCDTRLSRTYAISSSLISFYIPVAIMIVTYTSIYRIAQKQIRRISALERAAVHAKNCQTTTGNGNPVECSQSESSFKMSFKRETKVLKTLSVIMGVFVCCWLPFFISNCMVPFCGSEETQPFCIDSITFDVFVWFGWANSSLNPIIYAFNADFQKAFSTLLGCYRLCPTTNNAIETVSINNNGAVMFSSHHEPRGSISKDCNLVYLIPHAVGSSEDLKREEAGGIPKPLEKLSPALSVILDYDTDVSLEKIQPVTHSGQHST

[9] = target: Alpha-1 adrenergic receptor (Mus musculus) (UniProt P97714+P97717+P97718); test: Percent inhibition of radioligand [3H]prazosin binding to alpha-1 receptor at 10 uM concentration; format: protein assay
[10] = target: Sigma non-opioid intracellular receptor 1 (Mus musculus) (UniProt O55242); test: Percent inhibition of radioligand [3H]DTG binding to sigma receptor at 10 uM concentration
Sequence of Sigma non-opioid intracellular receptor 1 (Mus musculus) (O55242 whole entry): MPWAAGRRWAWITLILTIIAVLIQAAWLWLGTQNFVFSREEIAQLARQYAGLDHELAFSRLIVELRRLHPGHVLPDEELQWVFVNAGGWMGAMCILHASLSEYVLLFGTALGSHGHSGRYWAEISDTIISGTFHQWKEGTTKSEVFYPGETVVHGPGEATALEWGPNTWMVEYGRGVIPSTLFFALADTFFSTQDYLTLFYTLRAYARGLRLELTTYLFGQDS

[11] = target: Muscarinic acetylcholine receptor (Mus musculus) (UniProt Q920H4+Q9ERZ4+P12657+P32211+Q9ERZ3); test: Percent inhibition of radioligand [3H]QNB binding to muscarinic receptor at 10 uM concentration; format: protein assay
[12] = target: Opioid receptor (Mus musculus) (UniProt P42866+P32300+P33534); test: Percent inhibition of radioligand [3H]-naxalone binding to opiate receptor at 10 uM concentration; format: protein assay
Sequence of Opioid receptor (Mus musculus) (P32300 whole entry, looked up): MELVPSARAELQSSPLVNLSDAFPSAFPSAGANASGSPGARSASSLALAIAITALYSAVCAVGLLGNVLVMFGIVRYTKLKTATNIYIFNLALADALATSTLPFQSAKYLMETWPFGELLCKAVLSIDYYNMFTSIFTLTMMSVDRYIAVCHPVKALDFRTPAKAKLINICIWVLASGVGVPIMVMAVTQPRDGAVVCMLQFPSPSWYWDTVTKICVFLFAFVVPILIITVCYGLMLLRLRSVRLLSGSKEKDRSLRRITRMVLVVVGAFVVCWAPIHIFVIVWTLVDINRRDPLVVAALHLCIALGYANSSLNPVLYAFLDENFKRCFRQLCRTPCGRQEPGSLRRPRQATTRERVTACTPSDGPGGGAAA
Sequence of Opioid receptor (Mus musculus) (P33534 whole entry, looked up): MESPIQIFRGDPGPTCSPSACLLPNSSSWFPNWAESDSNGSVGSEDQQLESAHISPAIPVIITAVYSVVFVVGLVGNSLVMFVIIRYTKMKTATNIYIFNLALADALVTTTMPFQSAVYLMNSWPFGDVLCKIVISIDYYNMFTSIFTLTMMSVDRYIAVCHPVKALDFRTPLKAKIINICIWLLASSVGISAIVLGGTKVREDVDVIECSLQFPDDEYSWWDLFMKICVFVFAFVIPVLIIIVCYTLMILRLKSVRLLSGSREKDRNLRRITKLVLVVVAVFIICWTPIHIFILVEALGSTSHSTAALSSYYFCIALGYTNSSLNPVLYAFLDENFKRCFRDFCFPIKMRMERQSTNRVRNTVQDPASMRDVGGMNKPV
Sequence of Opioid receptor (Mus musculus) (P42866 whole entry, looked up): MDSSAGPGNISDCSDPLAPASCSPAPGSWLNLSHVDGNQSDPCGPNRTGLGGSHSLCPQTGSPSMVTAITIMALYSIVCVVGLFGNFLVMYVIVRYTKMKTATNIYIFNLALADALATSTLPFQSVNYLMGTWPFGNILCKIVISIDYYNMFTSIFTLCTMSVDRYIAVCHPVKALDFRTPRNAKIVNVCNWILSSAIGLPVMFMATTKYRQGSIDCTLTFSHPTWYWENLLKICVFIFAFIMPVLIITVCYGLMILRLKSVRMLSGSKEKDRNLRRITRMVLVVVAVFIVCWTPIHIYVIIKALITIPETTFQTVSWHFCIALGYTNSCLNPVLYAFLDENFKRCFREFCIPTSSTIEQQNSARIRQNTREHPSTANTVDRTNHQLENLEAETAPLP

[13] = Percent inhibition of radioligand [3H]NECA binding to A1,A2 receptor at 10 uM concentration
[14] = target: Beta-adrenergic receptor (Mus musculus) (UniProt P34971+P18762+P25962); test: Percent inhibition of radioligand [3H]DHAP binding to beta receptor at 10 uM concentration; format: protein assay
Sequence of Beta-adrenergic receptor (Mus musculus) (P18762 whole entry, looked up): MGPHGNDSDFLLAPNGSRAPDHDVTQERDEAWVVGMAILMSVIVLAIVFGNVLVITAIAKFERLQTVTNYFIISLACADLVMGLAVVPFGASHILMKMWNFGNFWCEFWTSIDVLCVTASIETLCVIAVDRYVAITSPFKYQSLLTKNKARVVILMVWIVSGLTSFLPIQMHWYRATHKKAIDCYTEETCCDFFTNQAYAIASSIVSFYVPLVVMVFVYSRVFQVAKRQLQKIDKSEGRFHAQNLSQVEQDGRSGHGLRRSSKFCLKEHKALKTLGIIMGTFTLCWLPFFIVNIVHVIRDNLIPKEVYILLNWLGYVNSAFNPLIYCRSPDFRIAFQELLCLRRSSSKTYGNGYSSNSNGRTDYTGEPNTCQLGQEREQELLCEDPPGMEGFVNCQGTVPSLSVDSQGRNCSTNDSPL
Sequence of Beta-adrenergic receptor (Mus musculus) (P25962 whole entry, looked up): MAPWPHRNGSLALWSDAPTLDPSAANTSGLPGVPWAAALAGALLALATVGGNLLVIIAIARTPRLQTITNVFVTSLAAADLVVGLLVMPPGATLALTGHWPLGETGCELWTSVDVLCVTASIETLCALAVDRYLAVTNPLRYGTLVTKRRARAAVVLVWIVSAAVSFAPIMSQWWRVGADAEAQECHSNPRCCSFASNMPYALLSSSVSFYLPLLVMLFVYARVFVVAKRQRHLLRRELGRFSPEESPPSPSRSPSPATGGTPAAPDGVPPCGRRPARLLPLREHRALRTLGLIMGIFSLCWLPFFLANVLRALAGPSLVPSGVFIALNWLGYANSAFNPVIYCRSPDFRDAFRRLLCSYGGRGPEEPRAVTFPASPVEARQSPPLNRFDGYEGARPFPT
Sequence of Beta-adrenergic receptor (Mus musculus) (P34971 whole entry, looked up): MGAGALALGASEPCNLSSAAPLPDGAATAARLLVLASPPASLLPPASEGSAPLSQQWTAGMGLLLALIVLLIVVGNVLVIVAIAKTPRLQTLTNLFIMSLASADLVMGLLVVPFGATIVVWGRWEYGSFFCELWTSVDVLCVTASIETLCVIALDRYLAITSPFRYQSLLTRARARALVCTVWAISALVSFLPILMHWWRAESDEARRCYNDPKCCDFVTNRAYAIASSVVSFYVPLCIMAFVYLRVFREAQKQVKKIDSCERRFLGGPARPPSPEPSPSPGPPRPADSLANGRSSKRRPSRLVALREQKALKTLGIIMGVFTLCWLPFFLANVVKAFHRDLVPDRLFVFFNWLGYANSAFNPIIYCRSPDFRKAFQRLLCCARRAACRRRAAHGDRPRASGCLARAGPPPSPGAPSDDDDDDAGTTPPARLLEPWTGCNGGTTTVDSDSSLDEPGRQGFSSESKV

[15] = Percent inhibition of […] binding to GABA-A benzodiazepine receptor at 10 uM
Mus musculus [16] = species: Mus musculus; test: Percent inhibition of radioligand [3H]-LSD binding to 5-HT receptor at 10 uM concentration
[17] = target: D(2) dopamine receptor (Mus musculus) (UniProt P61168); test: Percent inhibition of radioligand [3H]raclopride binding to D2 receptor at 10 uM concentration
Sequence of D(2) dopamine receptor (Mus musculus) (P61168 whole entry): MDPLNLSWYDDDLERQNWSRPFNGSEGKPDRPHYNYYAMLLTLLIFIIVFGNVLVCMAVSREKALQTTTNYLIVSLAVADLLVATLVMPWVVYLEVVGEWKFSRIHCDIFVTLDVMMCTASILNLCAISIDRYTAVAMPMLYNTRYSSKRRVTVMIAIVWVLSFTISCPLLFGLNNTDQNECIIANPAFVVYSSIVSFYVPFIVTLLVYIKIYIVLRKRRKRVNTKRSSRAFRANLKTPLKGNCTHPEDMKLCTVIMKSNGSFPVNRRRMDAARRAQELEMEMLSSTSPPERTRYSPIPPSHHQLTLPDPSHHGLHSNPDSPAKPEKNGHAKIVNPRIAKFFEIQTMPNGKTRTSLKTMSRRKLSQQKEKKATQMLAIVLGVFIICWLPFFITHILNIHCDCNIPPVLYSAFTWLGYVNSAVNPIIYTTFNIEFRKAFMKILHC

[18] = target: D(1A) dopamine receptor (Mus musculus) (UniProt Q61616); test: Percent inhibition of radioligand [3H]SCH-23,390 binding to dopamine receptor D1 at 10 uM concentration
Glutamate NMDA receptor [19] = test: Binding affinity was determined towards NMDA receptor using [3H]TCP as radioligand in rat
Outline: as §1, with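 “counting. Ki from EBDA/LIGAND; mean ± SEM of ≥3 determinations in triplicate.” for “counting.”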

Mus musculus [20] = species: Mus musculus; test: Electrophysiological responses in closed channel block to NMDA were recorded in 13-day old mouse cortical neuronal cultures.; format: functional

CCOC1(OCC)C2c3cc(C(F)(F)F)ccc3C([n+]3ccccc32)C1(C)C (configuration not stated)
Ki (Glutamate NMDA receptor [1]): 401 nM

CCOC1(OCC)C2c3cc(Br)ccc3C([n+]3ccccc32)C1(C)C.[O-][Cl+3]([O-])([O-])[O-] (configuration not stated)
IC50 (Mus musculus [2]; Mus musculus): 173 nM | Ki (Glutamate NMDA receptor [1]): 52 nM

CCOC1(OCC)C2c3ccccc3C([n+]3c(C)cccc32)C1(C)C (configuration not stated)
Ki (Glutamate NMDA receptor [1]): 314 nM

CCOC1(OCC)C2c3cc([N+](=O)[O-])ccc3C([n+]3ccccc32)C1(C)C.[O-][Cl+3]([O-])([O-])[O-] (configuration not stated)
IC50 (Mus musculus [3]): 15.3 µM | Ki (Glutamate NMDA receptor [1]): 2760 nM

CCOC1(OCC)C2c3c(OC)cccc3C([n+]3ccccc32)C1(C)C (configuration not stated)
IC50 (Mus musculus [2]; Mus musculus): 22 nM | Ki (Glutamate NMDA receptor [1]): 13 nM

CCOC1(OCC)C2c3cccc(OC)c3C([n+]3ccccc32)C1(C)C (configuration not stated)
Ki (Glutamate NMDA receptor [1]): 1840 nM

COC1(OC)C2c3ccccc3C([n+]3ccccc32)C1(C)C (configuration not stated)
Ki (Glutamate NMDA receptor [1]): 103 nM

CCOC1(OCC)C2c3cc(Cl)ccc3C([n+]3ccccc32)C1(C)C (configuration not stated)
Ki (Glutamate NMDA receptor [1]): 12 nM

CCOC1(OCC)C2c3c(OC(C)C)cccc3C([n+]3ccccc32)C1(C)C (configuration not stated)
Ki (Glutamate NMDA receptor [1]): 48 nM

CCOC1(OCC)C2c3cccc(C)c3C([n+]3ccccc32)C1(C)C (configuration not stated)
Ki (Glutamate NMDA receptor [1]): 455 nM

CCOC1(OCC)C2c3cc(OC)ccc3C([n+]3ccccc32)C1(C)C (configuration not stated)
IC50 (Mus musculus [2]; Mus musculus): 157 nM | Ki (Glutamate NMDA receptor [1]): 4 nM

CC1(C)C2c3ccccc3C(c3cccc[n+]32)C12OCCCO2 (configuration not stated)
Ki (Glutamate NMDA receptor [1]): 2900 nM

CCOC1(OCC)C2c3ccccc3C([n+]3ccccc32)C1(CC)CC (configuration not stated)
Ki (Glutamate NMDA receptor [1]): 11 nM

CCOC1(OCC)CC2c3ccccc3C1c1cccc[n+]12 (configuration not stated)
IC50 (Mus musculus [2]; Mus musculus): 95000 nM | Ki (Glutamate NMDA receptor [1]): 3800 nM

CCOC1(OCC)C2c3c(C)cccc3C([n+]3ccccc32)C1(C)C (configuration not stated)
Ki (Glutamate NMDA receptor [1]): 46 nM

CC1(C)C2c3ccccc3C(c3cccc[n+]32)C12OCCO2 (configuration not stated)
Ki (Glutamate NMDA receptor [1]): 3460 nM

CCOC1(OCC)C2c3c(O)cccc3C([n+]3ccccc32)C1(C)C (configuration not stated)
Ki (Glutamate NMDA receptor [1]): 8 nM

CCOC1(OCC)C2c3c(OC)ccc(OC)c3C([n+]3ccccc32)C1(C)C (configuration not stated)
Ki (Glutamate NMDA receptor [1]): > 10000 nM

CCOC1(OCC)C2c3c(Br)cccc3C([n+]3ccccc32)C1(C)C.[O-][Cl+3]([O-])([O-])[O-] (configuration not stated)
IC50 (Mus musculus [2]; Mus musculus): 1040 nM | Ki (Glutamate NMDA receptor [1]): 132 nM

CCCOC1(OCCC)C2c3ccccc3C([n+]3ccccc32)C1(C)C.[O-][Cl+3]([O-])([O-])[O-] (configuration not stated)
IC50 (Mus musculus [2]; Mus musculus): 85 nM | Ki (Glutamate NMDA receptor [1]): 12 nM

CCOC1(OCC)C2c3ccccc3C([n+]3ccccc32)C1(OCC)OCC (configuration not stated)
Ki (Glutamate NMDA receptor [1]): 4990 nM

CC1(C)C(=O)C2c3ccccc3C1[n+]1ccccc12 (configuration not stated)
Ki (Glutamate NMDA receptor [1]): > 10000 nM

CCOC1(OCC)C2c3ccccc3C([n+]3cccc(OC)c32)C1(C)C (configuration not stated)
Ki (Glutamate NMDA receptor [1]): 26 nM

CCOC1(OCC)C2c3c(OC(C)=O)cccc3C([n+]3ccccc32)C1(C)C (configuration not stated)
Ki (Glutamate NMDA receptor [1]): 26 nM

CCOC1(OCC)C2c3ccc(OC)cc3C([n+]3ccccc32)C1(C)C (configuration not stated)
Ki (Glutamate NMDA receptor [1]): 123 nM

CCOC1(OCC)C2(C)c3ccccc3C([n+]3ccccc32)C1(C)C.[O-][Cl+3]([O-])([O-])[O-] (configuration not stated)
IC50 (Mus musculus [2]; Mus musculus): 32 nM | Ki (Glutamate NMDA receptor [1]): 11 nM

CCOC1(OCC)C2c3ccccc3C([n+]3ccccc32)C1(C)C (racemic) [listing 1 of 2 here]
IC50 (Mus musculus [4]): 260 nM | Ki (Glutamate NMDA receptor [1]): 8 nM

CCOC1(OCC)C2c3ccccc3C([n+]3ccccc32)C1(C)C (racemic) [listing 2 of 2 here]
Ratio [5]: > 384 CC/OC

CCOC1(OCC)C2c3ccccc3C([n+]3ccccc32)C1(C)C (single isomer, unassigned; (+)) [listing 1 of 2 here]
IC50 (Mus musculus [2]; Mus musculus): 50 nM | Ki (Glutamate NMDA receptor [1]): 11 nM

CCOC1(OCC)C2c3ccccc3C([n+]3ccccc32)C1(C)C (single isomer, unassigned; (+)) [listing 2 of 2 here]
inhibition [6]: 55% | inhibition [7]: 52% | inhibition [8]: 7% | inhibition [9]: 51% | inhibition [10]: 31% | inhibition [11]: 53% | inhibition [12]: 73% | inhibition [13]: 1% | inhibition [14]: 4% | inhibition [15]: 14% | inhibition (Mus musculus [16]): 12% | inhibition [17]: 20%

CCOC1(OCC)C2c3ccccc3C([n+]3ccccc32)C1(C)C (single isomer, unassigned; (-)) [listing 1 of 2 here]
IC50 (Mus musculus [2]): 26 nM | Ki (Glutamate NMDA receptor [1]): 4 nM

CCOC1(OCC)C2c3ccccc3C([n+]3ccccc32)C1(C)C (single isomer, unassigned; (-)) [listing 2 of 2 here]
inhibition [6]: 0% | inhibition [7]: 32% | inhibition [9]: 23% | inhibition [10]: 21% | inhibition [11]: 50% | inhibition [18]: 1% | inhibition [12]: 51% | inhibition [13]: 3% | inhibition [14]: 3% | inhibition (Mus musculus [16]): 11% | inhibition [17]: 9%

CCOC1(OCC)C2c3ccccc3C(C1C)[n+]1ccccc12.[O-][Cl+3]([O-])([O-])[O-] (stereo in doubt; 1a)
Ki (Glutamate NMDA receptor [19]): 115 nM | IC50 (Mus musculus [2]; Mus musculus): 810 nM

CCOC1(OCC)C2c3ccccc3C(C1C)[n+]1ccccc12.[O-][Cl+3]([O-])([O-])[O-] (stereo in doubt; 1b)
IC50 (Mus musculus [2]): 1160 nM | Ki (Glutamate NMDA receptor [1]): 34 nM

CCOC1C2c3ccccc3C([n+]3ccccc32)C1(C)C (stereo in doubt; 7a)
Ki (Glutamate NMDA receptor [1]): 465 nM

CCOC1C2c3ccccc3C([n+]3ccccc32)C1(C)C (stereo in doubt; 7b)
Ki (Glutamate NMDA receptor [1]): 1880 nM

C[C@]12N[C@H](Cc3ccccc31)c1ccccc12 [DIZOCILPINE MALEATE]
IC50 (Mus musculus [20]): 5.8 nM

c1ccc(C2(N3CCCCC3)CCCCC2)cc1 [PHENCYCLIDINE]
Ki (Glutamate NMDA receptor [1]): 38 nM
